Published values gathered from unrelated publications.
Protocols differ between the studies behind these lines.

SMILES	test system	setting	measurement	result
CC[C@@H]1CN(C(=O)NCC(F)(F)F)C[C@@H]1c1cnc2cnc3[nH]ccc3n12	beagle dog, plasma	oral, 1 mg/kg, single dose	CL/F	29.3 mL/min/kg
C=CC(=O)Nc1cc(Nc2nccc(Nc3cc(Cl)c(F)cc3C(C)(C)O)n2)c(OC)cc1N1CC[C@@H](N(C)C)C1	beagle dog, plasma	intravenous, 1 mg/kg	clearance	30.9 mL/min/kg
CC(C)(C)c1ccc(O)c(CN(Cc2cc(C(C)(C)C)ccc2O)C2CCC(NC(N)=O)CC2)c1 (centres unmarked)	male C57BL/6 mouse, plasma	intraperitoneal, 5 mg/kg, single dose	clearance	15.7 mL/min/kg
COc1cc2c3c(n(CCCN4CCOCC4)c(=O)c2cc1OC)-c1cc2c(cc1C3=O)OCO2	male beagle dog, plasma	intravenous, 100 mg/m², infusion	Cmax	461 ng/mL
CC(C)Oc1c(NC(=O)c2ccc(NC(=O)[C@H](CC(N)=O)NC(=O)c3ccc(NC(=O)c4ccc(C#N)cc4)cc3)cc2)ccc(C(=O)Nc2ccc(C(=O)O)cc2)c1O	male CD-1 mouse, plasma	intravenous, 5 mg/kg, single dose	C0	2940 ng/mL
COc1ccc2nccc(N3CCc4c(cc(Cn5ccnc5)cc4-c4cn(C)nc4C(F)(F)F)C3=O)c2c1	male CD-1 mouse, plasma	intravenous, 3 mg/kg	C0	3430 ng/mL
COc1ccc(C(O)COc2ccc(-c3csc(-c4ccc(OCC(O)c5ccc(OC)c(OC)c5)cc4)n3)cc2)cc1OC (centres unmarked)	C57BL/6 mouse, plasma	intravenous, 3 mg/kg	C0	5280 ng/mL
Oc1c(-n2ccnn2)cnn1-c1cc(N2CCOCC2)ncn1	female dog, blood	intravenous, 3 mg/kg	clearance	18.3 mL/min/kg
CC[C@H](C)[C@@H]1NC(=O)[C@@](C)(NC(=O)[C@H](CCCNC(=N)N)NC(=O)[C@H](CC(C)C)NC(=O)[C@@H](NC(=O)[C@H](CCC(N)=O)NC(=O)[C@H](CC(C)C)NC(C)=O)[C@@H](C)O)CCCC=CCCC[C@@](C)(C(=O)N[C@@H](CC(C)C)C(=O)N[C@@H](Cc2ccc3ccccc3c2)C(N)=O)NC(=O)[C@H](CCCNC(=N)N)NC(=O)[C@H](CCC(N)=O)NC1=O	male BALB/c mouse, plasma	intravenous, 10 mg/kg	clearance	0.713 mL/min/kg
CCn1c(=O)c(-c2cc(NC(=O)Nc3ccccc3)c(F)cc2Br)cc2cnc(NC)cc21	beagle dog, plasma	oral, 5 mg/kg, single dose	Cmax	544 ng/mL
C=CC(=O)N1CC2CC(n3nc(-c4ccc(C(=O)Nc5ccccn5)cc4)c4c(N)ncnc43)CC2C1 (centres unmarked)	male Wistar rat, plasma	oral, 30 mg/kg	Tmax	2 h
COc1cc(OC)c2nccc(N3CCc4c(cc(Cn5ccnc5)cc4-c4cn(C)nc4C(F)(F)F)C3=O)c2c1	male CD-1 mouse, plasma	intravenous, 3 mg/kg	C0	1600 ng/mL
O=C(NCCN1CCCC1)c1cc(-c2ccc(CN3CCOCC3)cc2)nc2ccc(F)cc12	male beagle dog, blood	oral, 3 mg/kg	Cmax	27 ng/mL
CCc1cc(C(=O)NC)c2nccc(N3CCc4c(cc(Cn5ccnc5)cc4-c4cn(C)nc4C(F)(F)F)C3=O)c2c1	male Sprague-Dawley rat, plasma	oral, 100 mg/kg, single dose	Tmax	1.3 h
COCc1nn(Cc2ccc(Cn3ccccc3=O)cc2)cc1C(=O)NCc1nccc(OC)c1F	male beagle dog, plasma	oral, 1 mg/kg	Cmax	284 ng/mL
Cc1ccc2cncc(N3CCc4c(cc(Cn5ccnc5)cc4-c4cn(C)nc4C(F)(F)F)C3=O)c2c1	male CD-1 mouse, plasma	intravenous, 3 mg/kg	C0	5480 ng/mL
Cc1nn2c(-c3c(C)nn(C)c3-c3ccc(C(F)(F)F)cc3)nc(CO)c2c(=O)[nH]1	male beagle dog, plasma	intravenous, 1 mg/kg	clearance	1.3 mL/min/kg
